Measured values from ChEMBL document CHEMBL4251636, “Design, synthesis and biological evaluations of novel pyridone-thiazole hybrid molecules as antitumor agents” (Eur J Med Chem, 2018).

Key:
[1] = system: HCT-116; experiment: Antiproliferative activity against human HCT116 cells after 72 hrs by MTT assay; format: functional, cell-based; settings: HCT-116, 72 h
How it was run: (§1)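 Cells grown to log phase in RPMI 1640 with 10% FBS, seeded at 2×10^4 cells/mL and incubated 24 h at 37 °C, 5% CO2. Compounds added, then 72 h at 37 °C. MTT (5 mg/mL stock) for 4 h, formazan dissolved in DMSO, absorbance read at 570 nm. Triplicate wells per concentration, three independent experiments. IC50 is the concentration giving 50% growth inhibition versus untreated control, reported as mean ± S.E.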

[2] = system: MGC-803; experiment: Antiproliferative activity against human MGC803 cells after 72 hrs by MTT assay; format: functional, cell-based; settings: MGC-803, 72 h; how it was run: as §1
[3] = system: Huh-7; experiment: Antiproliferative activity against human HuH7 cells after 72 hrs by MTT assay; format: functional, cell-based; settings: Huh-7, 72 h; how it was run: as §1
[4] = system: MGC-803; experiment: Potency index, ratio of 5-Fluorouracil IC50 to compound IC50 for antiproliferative activity against human MGC803 cells; format: functional
[5] = system: HCT-116; experiment: Potency index, ratio of 5-Fluorouracil IC50 to compound IC50 for antiproliferative activity against human HCT116 cells; format: functional

Structure (SMILES) | IC50 [1] [µM] | IC50 [2] [µM] | IC50 [3] [µM] | Ratio IC50 [4] | Ratio IC50 [5]
CC(=O)c1sc(N/N=C2/C=C(Nc3ccc(C)cc3)C(Nc3ccc(C)cc3)=NC2=O)nc1C | 52.7 | 75.5 | 72 |  | 
CC(=O)c1sc(N/N=C2/C=C(Nc3ccc(Br)cc3)C(Nc3ccc(Br)cc3)=NC2=O)nc1C | 13.2 | 9.12 | 17.9 |  | 
CC(=O)c1sc(N/N=C2/C=C(Nc3cccc(Cl)c3)C(Nc3cccc(Cl)c3)=NC2=O)nc1C | 10.6 | 5.18 | > 128 |  | 
CC(=O)c1sc(N/N=C2/C=C(Nc3ccccc3Cl)C(Nc3ccccc3Cl)=NC2=O)nc1C | 8.17 | 3.15 | 21.5 | 8.1 | 1.4
COc1cccc(NC2=C/C(=N/Nc3nc(C)c(C(C)=O)s3)C(=O)N=C2Nc2cccc(OC)c2)c1 | > 128 | > 128 | > 128 |  | 
CC(=O)c1sc(N/N=C2/C=C(Nc3ccccc3)C(Nc3ccccc3)=NC2=O)nc1C | 25.3 | 13.5 | 19.1 |  | 
COc1ccc(NC2=C/C(=N/Nc3nc(C)c(C(C)=O)s3)C(=O)N=C2Nc2ccc(OC)cc2)cc1 | > 128 | 82.6 | > 128 |  | 
CC(=O)c1sc(N/N=C2/C=C(Nc3cccc(Br)c3)C(Nc3cccc(Br)c3)=NC2=O)nc1C | 22.2 | 21.6 | > 128 |  | 
CC(=O)c1sc(N/N=C2/C=C(Nc3ccccc3C)C(Nc3ccccc3C)=NC2=O)nc1C | > 128 | 45 | > 128 |  | 
COc1ccccc1NC1=C/C(=N/Nc2nc(C)c(C(C)=O)s2)C(=O)N=C1Nc1ccccc1OC | 85.4 | 51.1 | 20.6 |  | 
CC(=O)c1sc(N/N=C2/C=C(Nc3ccc(Cl)cc3)C(Nc3ccc(Cl)cc3)=NC2=O)nc1C | 8.28 | 8.56 | > 128 |  | 
CC(=O)c1sc(N/N=C2/C=C(Nc3cccc(F)c3)C(Nc3cccc(F)c3)=NC2=O)nc1C | 22.8 | 21.4 | 58.8 |  | 
CC(=O)c1sc(N/N=C2/C=C(Nc3cccc(C)c3)C(Nc3cccc(C)c3)=NC2=O)nc1C | > 128 | > 128 | > 128 |  | 
O=c1[nH]cc(F)c(=O)[nH]1 [FLUOROURACIL] | 11.3 | 25.5 | 5.63 |  | 
